Measured values published in ChEMBL document CHEMBL1134439, “Radioiodinated styrylbenzenes and thioflavins as probes for amyloid aggregates” (J Med Chem, 2001).

How the values were obtained:
Mus musculus [1] = assay: Biodistribution was measured in mice heart 60 minutes after intravenous injection of [125I]-labeled styrylbenzene.; format: ADME, organism-based; conditions: in vivo, 1 h
Procedure, shortened: (§1)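 ICR mice (2-3 months old, 20-30 g) under ether anesthesia received 5-10 µCi ¹²⁵I tracer in 0.15 mL saline by tail-vein injection. Animals were killed by cardiac excision at set times post-injection. Organs were removed, weighed and γ-counted. Values are % dose per organ against diluted injectate aliquots, taking blood and muscle as 7% and 40% of body weight. Mean of 3-4 mice ± SD.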

Mus musculus [2] = assay: Biodistribution was measured in mice kidney 30 minutes after intravenous injection of [125I]-labeled styrylbenzene.; format: ADME, organism-based; conditions: in vivo, 0.5 h; procedure, shortened: as §1
Mus musculus [3] = assay: Biodistribution was measured in mice kidney 5 minutes after intravenous injection of [125I]-labeled styrylbenzene.; format: ADME, organism-based; conditions: in vivo; procedure, shortened: as §1
Mus musculus [4] = assay: Biodistribution was measured in mice kidney 60 minutes after intravenous injection of [125I]-labeled styrylbenzene.; format: ADME, organism-based; conditions: in vivo, 1 h; procedure, shortened: as §1
Mus musculus [5] = assay: Biodistribution was measured in mice liver 30 minutes after intravenous injection of [125I]-labeled styrylbenzene.; format: ADME, organism-based; conditions: in vivo, 0.5 h; procedure, shortened: as §1
Mus musculus [6] = assay: Biodistribution was measured in mice liver 5 minutes after intravenous injection of [125I]-labeled styrylbenzene.; format: ADME, organism-based; conditions: in vivo; procedure, shortened: as §1
Mus musculus [7] = assay: Biodistribution was measured in mice liver 60 minutes after intravenous injection of [125I]-labeled styrylbenzene.; format: ADME, organism-based; conditions: in vivo, 1 h; procedure, shortened: as §1
Mus musculus [8] = assay: Biodistribution was measured in mice muscle 30 minutes after intravenous injection of [125I]-labeled styrylbenzene.; format: ADME, organism-based, Muscle tissue; conditions: in vivo, 0.5 h; procedure, shortened: as §1
Mus musculus [9] = assay: Biodistribution was measured in mice muscle 5 minutes after intravenous injection of [125I]-labeled styrylbenzene.; format: ADME, organism-based, Muscle tissue; conditions: in vivo; procedure, shortened: as §1
Mus musculus [10] = assay: Biodistribution was measured in mice muscle 60 minutes after intravenous injection of [125I]-labeled styrylbenzene.; format: ADME, organism-based, Muscle tissue; conditions: in vivo, 1 h; procedure, shortened: as §1
Mus musculus [11] = assay: Biodistribution was measured in mice skin 30 minutes after intravenous injection of [125I]-labeled styrylbenzene.; format: ADME, organism-based, Zone of skin; conditions: in vivo, 0.5 h; procedure, shortened: as §1
Mus musculus [12] = assay: Biodistribution was measured in mice skin 5 minutes after intravenous injection of [125I]-labeled styrylbenzene.; format: ADME, organism-based, Zone of skin; conditions: in vivo; procedure, shortened: as §1
Mus musculus [13] = assay: Biodistribution was measured in mice skin 60 minutes after intravenous injection of [125I]-labeled styrylbenzene.; format: ADME, organism-based, Zone of skin; conditions: in vivo, 1 h; procedure, shortened: as §1
Mus musculus [14] = assay: Biodistribution was measured in mice spleen 30 minutes after intravenous injection of [125I]-labeled styrylbenzene.; format: ADME, organism-based; conditions: in vivo, 0.5 h
Procedure, shortened: (§2)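 ICR mice (2-3 months old, 20-30 g) under ether anesthesia; 0.15 mL saline containing 5-10 µCi ¹²⁵I tracer injected into tail vein. Sacrifice by cardiac excision at set times; organs removed, weighed, γ-counted. Expressed as % dose per organ versus diluted aliquots of injectate. Mean of three or four mice ± SD.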

Mus musculus [15] = assay: Biodistribution was measured in mice spleen 5 minutes after intravenous injection of [125I]-labeled styrylbenzene.; format: ADME, organism-based; conditions: in vivo; procedure, shortened: as §2
Mus musculus [16] = assay: Biodistribution was measured in mice spleen 60 minutes after intravenous injection of [125I]-labeled styrylbenzene.; format: ADME, organism-based; conditions: in vivo, 1 h; procedure, shortened: as §2
Mus musculus [17] = assay: Biodistribution was measured in mice blood 30 minutes after intravenous injection of [125I]-labeled styrylbenzene.; format: ADME, organism-based; conditions: in vivo, 0.5 h; procedure, shortened: as §1
Mus musculus [18] = assay: Biodistribution was measured in mice blood 5 minutes after intravenous injection of [125I]-labeled styrylbenzene.; format: ADME, organism-based; conditions: in vivo; procedure, shortened: as §1
Mus musculus [19] = assay: Biodistribution was measured in mice lung 30 minutes after intravenous injection of [125I]-labeled styrylbenzene.; format: ADME, organism-based; conditions: in vivo, 0.5 h; procedure, shortened: as §1
Mus musculus [20] = assay: Biodistribution was measured in mice lung 5 minutes after intravenous injection of [125I]-labeled styrylbenzene.; format: ADME, organism-based; conditions: in vivo; procedure, shortened: as §1
Mus musculus [21] = assay: Biodistribution was measured in mice lung 60 minutes after intravenous injection of [125I]-labeled styrylbenzene.; format: ADME, organism-based; conditions: in vivo, 1 h; procedure, shortened: as §1
Mus musculus [22] = assay: Biodistribution was measured in mice brain 5 minutes after intravenous injection of [125I]-labeled styrylbenzene; format: ADME, organism-based; conditions: in vivo; procedure, shortened: as §1
Mus musculus [23] = assay: Biodistribution was measured in mice brain 60 minutes after intravenous injection of [125I]-labeled styrylbenzene; format: ADME, organism-based; conditions: in vivo, 1 h; procedure, shortened: as §1
Mus musculus [24] = assay: Biodistribution was measured in mice heart 30 minutes after intravenous injection of [125I]-labeled styrylbenzene.; format: ADME, organism-based; conditions: in vivo, 0.5 h; procedure, shortened: as §1
Mus musculus [25] = assay: Biodistribution was measured in mice heart 5 minutes after intravenous injection of [125I]-labeled styrylbenzene.; format: ADME, organism-based; conditions: in vivo; procedure, shortened: as §1
Mus musculus [26] = assay: Biodistribution was measured in mice blood 60 minutes after intravenous injection of [125I]-labeled styrylbenzene.; format: ADME, organism-based; conditions: in vivo, 1 h; procedure, shortened: as §1
Mus musculus [27] = assay: Biodistribution was measured in mice brain 30 minutes after intravenous injection of [125I]-labeled styrylbenzene; format: ADME, organism-based; conditions: in vivo, 0.5 h; procedure, shortened: as §1

What does the source list for `O=C(O)c1cc(/C=C/c2ccc(/C=C/c3ccc(O)c(C(=O)O)c3)c(I)c2)ccc1O`?
Dose/organ (Mus musculus [1]): 0.13%; Dose/organ (Mus musculus [2]): 0.77%; Dose/organ (Mus musculus [3]): 1.67%; Dose/organ (Mus musculus [4]): 0.63%; Dose/organ (Mus musculus [5]): 30.16%; Dose/organ (Mus musculus [6]): 42.68%; Dose/organ (Mus musculus [7]): 19.12%; Dose/organ (Mus musculus [8]): 3.9%; Dose/organ (Mus musculus [9]): 5.68%; Dose/organ (Mus musculus [10]): 2.98%; Dose/organ (Mus musculus [11]): 4.13%; Dose/organ (Mus musculus [12]): 4.02%; Dose/organ (Mus musculus [13]): 3.66%; Dose/organ (Mus musculus [14]): 0.13%; Dose/organ (Mus musculus [15]): 0.25%; Dose/organ (Mus musculus [16]): 0.07%; Dose/organ (Mus musculus [17]): 2.98%; Dose/organ (Mus musculus [18]): 7.57%; Dose/organ (Mus musculus [19]): 0.3%; Dose/organ (Mus musculus [20]): 0.81%; Dose/organ (Mus musculus [21]): 0.25%; Dose/organ (Mus musculus [22]): 0.27%; Dose/organ (Mus musculus [23]): 0.04%; Dose/organ (Mus musculus [24]): 0.17%; Dose/organ (Mus musculus [25]): 0.33%; Dose/organ (Mus musculus [26]): 2.59%; Dose/organ (Mus musculus [27]): 0.06%
